Screening results from PubChem.
KDM4C inh: inhibitors of GASC-1 (KDM4C) histone demethylase, primary screen, biochemical, single concentration HTS; Lysine-specific demethylase 4C (Homo sapiens), Q9H3R0; inhibition, % at 12.5 µM; GST-KDM4C 2-372, H3K9me3 peptide, LANCE TR-FRET; actives 0.15% (n = 96,000); AID 720574, 2013;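 active = mean replicate inhibition above about 25%, with at least 55% of replicates also reaching it, limit read from the data, passing the limit was not always enough; inconclusive = only one of those two conditions met; inactive = neither condition met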
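System: N-terminal GST-fused human GASC-1 (KDM4C) fragment, residues 2-372; amount: enzyme final amount 10 nM; incubation: reaction 30 min RT, detection step 1 h RT; medium: HEPES buffer, pH 7.5, plus ascorbate; technique: LANCE TR-FRET, Eu antibody, ULight-streptavidin, EDTA, ex 340 nm, em 618/671 nm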
IDH1 mut inh: inhibitors of IDH1 R132H reductase, primary screen, biochemical, plate reader, single point. Isocitrate dehydrogenase [NADP] cytoplasmic (Homo sapiens), O75874. diaphorase/resazurin fluorescence, 60 min. inhibition, % at 10 µM. actives 0.18% (n = 70,000). AID 624101, 2012; in the data active = inhibition above about 34%; inconclusive = no clear call, values can overlap the other calls; inactive = below about 11%;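 note: 0% = DMSO and 100% = no enzyme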
Target sequence (O75874 whole entry R132H): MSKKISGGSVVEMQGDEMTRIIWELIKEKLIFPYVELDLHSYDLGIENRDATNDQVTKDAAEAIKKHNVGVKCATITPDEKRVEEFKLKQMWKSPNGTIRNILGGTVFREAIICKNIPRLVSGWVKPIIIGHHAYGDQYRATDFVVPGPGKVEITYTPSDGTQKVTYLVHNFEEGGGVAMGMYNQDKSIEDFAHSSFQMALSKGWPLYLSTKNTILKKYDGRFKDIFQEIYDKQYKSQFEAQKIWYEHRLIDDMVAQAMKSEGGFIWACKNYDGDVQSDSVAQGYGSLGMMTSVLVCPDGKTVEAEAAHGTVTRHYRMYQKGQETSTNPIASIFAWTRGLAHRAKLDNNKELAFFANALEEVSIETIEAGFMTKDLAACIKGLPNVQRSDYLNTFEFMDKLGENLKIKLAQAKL
T cruzi growth-1: T. cruzi intracellular proliferation inhibitors, primary screen, cell-based, beta-gal Tulahuen parasites, NIH3T3 host, luminescence; AID 624255, 2012; actives 5.9% (n = 77,000); inhibition, % at 8.34 µM; T. cruzi beta-gal in NIH3T3, GalScreen luminescence, 90 h;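 active = mean inhibition above about 93%, with at least 55% of replicates each passing it, limit read from the data, passing the limit was not always enough; inconclusive = only one of those two conditions holds; inactive = neither condition holds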
Pf Dd2 growth: P. falciparum Dd2 growth inhibitors, primary screen, SYBR Green fluorescence, single dose replicates; 72 h; active compounds read low; activity change, % at 10 µM; actives 2.3% (n = 94,000); in the data active = activity change below about -80%; inconclusive = no clear call, values can overlap the other calls
T cruzi growth-2: T. cruzi intracellular proliferation inhibitors, confirmation, cell-based, NIH3T3 host, beta-gal parasite, luminescence, cherry-pick | shares compounds with T cruzi growth-1 | T. cruzi beta-gal in NIH3T3, GalScreen luminescence, 90 h | inhibition, % at 8.35 µM | actives 72% (n = 5,600);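 active = mean replicate inhibition above about 95% and at least 55% of replicates individually reaching it, limit read from the data; inconclusive = only one of the two criteria is met; inactive = neither criterion is met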
T cruzi growth-3: inhibitors of intracellular T. cruzi replication, confirmation, NIH3T3 host cells, beta-gal parasites, cherry-pick, set 2 | shares compounds with T cruzi growth-1 | T. cruzi beta-gal in NIH3T3, GalScreen luminescence, 90 h | inhibition, % at 2.09 µM | actives 21% (n = 5,600) | AID 651740, 2012;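 active = mean inhibition above about 95%, with at least 55% of replicates also reaching it, limit read from the data; inconclusive = meets just one of the two conditions; inactive = meets neither condition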;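 note: plate controls were neutral control median for no effect and positive control median for full effect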
3T3 cytotox: cytotoxicity in mouse NIH/3T3 fibroblasts, confirmation, cytotoxicity control for T. cruzi proliferation inhibitor project, cell-based, cherry-pick, single point | shares compounds with T cruzi growth-1 | NIH/3T3 viability, CellTiter-Glo ATP luminescence, 90 h | cytotoxicity (signal decrease), % at 8.35 µM | actives 14% (n = 5,600) | AID 651742, 2012;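 active = mean signal decrease across replicates above about 35% based on untreated-well scatter, with enough replicates individually passing, limit read from the data; inconclusive = no rule stated though some were filed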;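 note: 0% = median of neutral control wells and 100% = median of positive control wells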
3T3 cytotox 2: NIH/3T3 fibroblast cytotoxicity, confirmation, cytotoxicity control, cell-based, cherry-pick, single point, set 2 | NIH/3T3 viability, CellTiter-Glo ATP luminescence, 90 h | shares compounds with T cruzi growth-1 | inhibition, % at 24.9 µM | actives 56% (n = 5,600);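 active = mean loss of cell viability signal at or above a set limit, and enough replicates individually reaching it; inconclusive = meets only the mean limit or only the replicate share; inactive = meets neither condition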;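 note: 0% = median of neutral control wells and 100% = median of positive control wells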
* = called active by the depositor; ? = inconclusive; . = not tested or not shown. A selection: hits, their analogues and other compounds. The true share with any hit is near 5.8%.

SMILES | KDM4C inh | IDH1 mut inh | T cruzi growth-1 | Pf Dd2 growth | T cruzi growth-2 | T cruzi growth-3 | 3T3 cytotox | 3T3 cytotox 2
C=C1[C@H](O)C[C@H]2[C@@H](/C=C(\C)C(=O)[C@@]3(O)C[C@H](C)[C@H](O)[C@@H]3[C@H]1O)C2(C)C | . | 0 | . | . | . | . | . | .
COc1cccc(NC(=O)N(C)C[C@@H]2Oc3cc(C#Cc4ccc(F)cc4)ccc3S(=O)(=O)N([C@H](C)CO)C[C@@H]2C)c1 | 6 | 2 | 117* | -90* | 99* | 111* | 50* | 38*
CC(C)(O)[C@@H]1Cc2cc3ccc(=O)oc3cc2O1 | . | -1 | . | . | . | . | . | .
COc1ccc(NC(=O)C23CC4CC(C2)CC(C(=O)Nc2ccc(OC)c(OC)c2)(C4)C3)cc1OC | . | 2 | . | . | . | . | . | .
COc1ccccc1-c1cnc2c(c1)C(=O)N([C@H](C)CO)C[C@H](C)[C@@H](CN(C)Cc1cccc(F)c1)O2 | 0 | -1 | ? | -47 | 102* | 63 | -3 | 42*
C[C@@H]1CN([C@@H](C)CO)C(=O)Cc2cc(NS(=O)(=O)c3ccc(F)cc3)ccc2O[C@H]1CN(C)Cc1ccccc1 | 2 | 1 | 114* | -30 | 111* | 52 | 32 | ?
C/C=C/c1ccc([C@H]2[C@@H](CO)N3CCCCN(C(=O)Nc4cc(F)ccc4F)C[C@H]23)cc1 | 3 | . | 102* | -62 | 111* | 62 | 10 | 104*
COc1ccc(S(=O)(=O)N(C)C[C@@H]2Oc3ccc(NC(=O)Nc4ccc(C(F)(F)F)cc4)cc3C(=O)N([C@@H](C)CO)C[C@@H]2C)cc1 | -5 | 1 | ? | -16 | 102* | 57 | ? | 46*
Cc1cc(I)ccc1NC(=O)Cn1cc([N+](=O)[O-])cn1 | . | 0 | . | . | . | . | . | .
Cc1ccc(S(=O)(=O)Nc2cccc3c2O[C@@H](CN(C)Cc2ccc(C(F)(F)F)cc2)[C@@H](C)CN([C@H](C)CO)C3=O)cc1 | -1 | 1 | 102* | -13 | 109* | 68 | 30 | 87*
N#C[C@@H]1[C@@H](c2ccc(C#CC3CCCC3)cc2)[C@H](CO)N1C(=O)Cc1ccccn1 | -3 | . | . | -74 | . | . | . | .
Cc1ccc(-c2csc3ncnc(SCC(=O)c4ccc(F)cc4)c23)cc1 | . | 1 | . | . | . | . | . | .
C[C@@H]1CCCCO[C@@H](CN(C)CC2CC2)[C@H](C)CN([C@@H](C)CO)C(=O)c2cc(NC(=O)Nc3ccc4c(c3)OCO4)ccc2O1 | 1 | 8 | 10 | -52 | . | . | . | .
C[C@@H]1CCCCO[C@@H](CN(C)S(=O)(=O)c2ccc(F)cc2)[C@H](C)CN([C@@H](C)CO)C(=O)c2cc(NS(=O)(=O)c3ccc(F)cc3)ccc2O1 | -2 | . | 109* | -20 | 106* | 86 | 0 | 11
CC(C)CC#Cc1ccc([C@@H]2[C@@H](CO)N3CCCCN(C(=O)Nc4ccccc4)C[C@H]23)cc1 | 0 | . | ? | -31 | 94 | 84 | 59* | 106*
COc1ccc(NC(=O)CN2CCN(S(=O)(=O)c3ccc(F)cc3)CC2)cc1 | . | -1 | . | . | . | . | . | .
N#C[C@H]1[C@H](c2ccc(C#Cc3ccccc3F)cc2)[C@@H](CO)N1C(=O)C1CCCCC1 | -1 | . | 87 | -51 | . | . | . | .
C[C@@H]1CN([C@H](C)CO)C(=O)c2cc(NC(=O)Nc3ccc(C(F)(F)F)cc3)ccc2O[C@@H](C)CCCCO[C@H]1CN(C)C(=O)c1ccccc1 | 0 | . | ? | -18 | 103* | 113* | 3 | 3
N#C[C@H]1[C@H](c2ccc(C#Cc3ccccc3F)cc2)[C@@H](CO)N1C(=O)c1cccnc1 | 0 | . | ? | -38 | 105* | 69 | 4 | 5
CO[C@H]1C[C@H](O[C@H]2[C@H](C)[C@@H](O[C@@H]3O[C@H](C)C[C@H](N(C)C)[C@@H]3OC(C)=O)[C@@H](C)C[C@]3(CO3)C(=O)[C@H](C)[C@@H](OC(C)=O)[C@@H](C)[C@@H](C)OC(=O)[C@@H]2C)O[C@@H](C)[C@@H]1OC(C)=O | . | 0 | . | . | . | . | . | .
C[C@H]1CN([C@@H](C)CO)C(=O)c2cccc(NC(=O)Nc3ccc(C(F)(F)F)cc3)c2O[C@H]1CN(C)Cc1ccc(Oc2ccccc2)cc1 | -1 | -4 | 93 | 2 | . | . | . | .
Cc1nn(C)c(C)c1NC(=O)CSc1nnc(-c2cccc(Br)c2)n1-c1ccccc1 | . | 0 | . | . | . | . | . | .
Cc1cccc(-c2ccc([C@H]3[C@H](CO)N4CCCCN(Cc5cncnc5)C[C@@H]34)cc2)c1 | 0 | . | 103* | 7 | 100* | 75 | 9 | 11
COCCOC(=O)N1C(=O)[C@@]2(c3cc(C#CCC(C(=O)OC)C(=O)OC)ccc31)[C@H](C(=O)N1CCc3cc(OC)c(OC)cc3C1)[C@H]1C(=O)O[C@H](c3ccccc3)[C@H](c3ccccc3)N1[C@@H]2c1ccccc1OCCO | . | 0 | . | . | . | . | . | .
CCC(=O)N1CCCCN2[C@H](CO)[C@H](c3ccc(-c4cccc(C(=O)N(C)C)c4)cc3)[C@H]2C1 | 0 | . | 101* | 18 | 77 | 16 | -11 | 19
SMILES | KDM4C inh | IDH1 mut inh | T cruzi growth-1 | Pf Dd2 growth | T cruzi growth-2 | T cruzi growth-3 | 3T3 cytotox | 3T3 cytotox 2
CCC(=O)N1CCCCN2[C@@H](CO)[C@H](c3ccc(-c4ccc(F)cc4)cc3)[C@@H]2C1 | -1 | . | 101* | 16 | 83 | 62 | 21 | 61*
C/C=C/c1ccc2c(c1)O[C@H](CN(C)S(=O)(=O)c1ccccc1)[C@H](C)CN([C@@H](C)CO)S2(=O)=O | -3 | -1 | 107* | -26 | 97* | 28 | 14 | 35*
COc1ccc(S(=O)(=O)Nc2ccc3c(c2)C(=O)N([C@H](C)CO)C[C@@H](C)[C@@H](CN(C)S(=O)(=O)c2ccc(F)cc2)OCCCC[C@H](C)O3)cc1 | 0 | . | 95* | -57 | 108* | 33 | -7 | 5
COc1cccc(S(=O)(=O)N2CCCCN3[C@H](CO)[C@@H](c4ccc(-c5ccccc5)cc4)[C@@H]3C2)c1 | 0 | . | 65 | -45 | . | . | . | .
C[C@H]1CN([C@@H](C)CO)C(=O)c2cccc(NC(=O)c3nc4ccccc4s3)c2O[C@H]1CN(C)Cc1ccccc1 | 1 | . | 77 | -22 | . | . | . | .
N#Cc1cccc(-c2ccc([C@H]3[C@H](CO)N4CCCCN(S(=O)(=O)c5ccccc5)C[C@@H]34)cc2)c1 | 1 | . | 88 | 12 | . | . | . | .
COc1cccc(NC(=O)N(C)C[C@@H]2Oc3cc(C#Cc4ccncc4)ccc3S(=O)(=O)N([C@H](C)CO)C[C@H]2C)c1 | 1 | . | -55 | -55 | . | . | . | .
